Data taken from ChEMBL document CHEMBL2331506, “Design, synthesis, antiviral and cytostatic evaluation of novel isoxazolidine nucleotide analogues with a carbamoyl linker” (Bioorg Med Chem, 2013).
Active and inactive are the calls of the source.

Tests used:
[1] = tested on: HeLa; test: Cytotoxicity against human HeLa cells assessed as alteration of cell morphology up to 100 uM by microscopic analysis; type: cell-based
Summary of the method: (§1)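 Uninfected host-cell cultures were exposed to compound and examined by microscopy. Cytotoxicity was expressed as the minimum cytotoxic concentration (MCC) causing a microscopically detectable alteration of normal cell morphology.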

[2] = tested on: HEL; test: Cytotoxicity against human HEL cells assessed as alteration of cell morphology up to 100 uM by microscopic analysis; type: cell-based; summary of the method: as §1
[3] = tested on: Influenza A virus; test: Antiviral activity against Influenza A virus H1N1 infected in dog MDCK cells assessed as reduction of virus-induced cytopathogenicity at 250 uM; type: functional, organism-based
Summary of the method: (§2)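 Confluent cell monolayers were infected with 100 CCID50 of virus while exposed to varying compound concentrations. Cytopathicity was scored once it was complete in untreated infected controls. EC50 was taken as the concentration that reduced virus-induced cytopathogenicity by 50%.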

[4] = tested on: Vesicular stomatitis virus; test: Antiviral activity against Vesicular stomatitis virus infected in human HEL cells assessed as reduction of virus-induced cytopathogenicity at 250 uM; type: functional, organism-based; summary of the method: as §2
[5] = tested on: Felid alphaherpesvirus 1; test: Antiviral activity against Feline herpes virus infected in cat CRFK cells assessed as reduction of virus-induced cytopathogenicity at 250 uM; type: functional, organism-based
[6] = tested on: Influenza B virus; test: Antiviral activity against Influenza B virus infected in dog MDCK cells assessed as reduction of virus-induced cytopathogenicity at 250 uM; type: functional, organism-based; summary of the method: as §2
[7] = tested on: Sindbis virus; test: Antiviral activity against Sindbis virus infected in african green monkey Vero cells assessed as reduction of virus-induced cytopathogenicity at 250 uM; type: functional, organism-based
Summary of the method: (§3)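 Confluent monolayers (HEL fibroblasts, Vero, or HeLa cells as listed) were infected with 100 CCID50 of virus in the presence of varying compound concentrations. Virus-induced cytopathicity or plaque formation was scored once cytopathicity was complete in untreated infected controls. EC50 was taken as the concentration reducing cytopathogenicity or plaque formation by 50%.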

[8] = tested on: Influenza A virus; test: Antiviral activity against Influenza A virus H3N2 infected in dog MDCK cells assessed as reduction of virus-induced cytopathogenicity at 250 uM; type: functional, organism-based; summary of the method: as §2
[9] = tested on: Human immunodeficiency virus 2; test: Antiviral activity against Human immunodeficiency virus 2 ROD infected in human CEM cells assessed as reduction of virus-induced giant cell formation at 250 uM after 4 to 5 days; type: functional, organism-based; settings: CCRF-CEM
Summary of the method: (§4)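 CEM cells at 3 × 10^5 cells/mL were infected with HIV at 100 CCID50 per mL in the presence of compound dilutions. They were held 4–5 days at 37 °C in humidified CO2. Syncytium (giant cell) formation was scored microscopically, and EC50 was taken as the concentration inhibiting giant cell formation by 50%.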

[10] = tested on: Punta Toro virus; test: Antiviral activity against Punta Toro virus infected in african green monkey Vero cells assessed as reduction of virus-induced cytopathogenicity at 250 uM; type: functional, organism-based; summary of the method: as §3
[11] = tested on: Mammalian orthoreovirus 1; test: Antiviral activity against Reovirus 1 infected in african green monkey Vero cells assessed as reduction of virus-induced cytopathogenicity at 250 uM; type: functional, organism-based; summary of the method: as §3
[12] = tested on: Feline coronavirus; test: Antiviral activity against Feline coronavirus infected in cat CRFK cells assessed as reduction of virus-induced cytopathogenicity at 250 uM; type: functional, organism-based
[13] = tested on: Vesicular stomatitis virus; test: Antiviral activity against Vesicular stomatitis virus infected in human HeLa cells assessed as reduction of virus-induced cytopathogenicity at 250 uM; type: functional, organism-based; summary of the method: as §2
[14] = Cytotoxicity against cat CRFK cells assessed as alteration of cell morphology up to 100 uM by microscopic analysis; type: cell-based, Felis catus; summary of the method: as §1
[15] = tested on: Human respirovirus 3; test: Antiviral activity against Parainfluenza virus 3 infected in african green monkey Vero cells assessed as reduction of virus-induced cytopathogenicity at 250 uM; type: functional, organism-based; summary of the method: as §3
[16] = tested on: Human alphaherpesvirus 1; test: Antiviral activity against thymidine kinase-deficient, ACV-resistant Herpes simplex virus 1 KOS infected in human HEL cells assessed as reduction of virus-induced cytopathogenicity at 250 uM; type: functional, organism-based; summary of the method: as §2
[17] = tested on: Human alphaherpesvirus 2; test: Antiviral activity against Herpes simplex virus 2 G infected in human HEL cells assessed as reduction of virus-induced cytopathogenicity at 250 uM; type: functional, organism-based; settings: strain G; summary of the method: as §3
[18] = tested on: Coxsackievirus B4; test: Antiviral activity against Coxsackievirus B4 infected in african green monkey Vero cells assessed as reduction of virus-induced cytopathogenicity at 250 uM; type: functional, organism-based; summary of the method: as §3
[19] = tested on: MDCK; test: Cytotoxicity against dog MDCK cells assessed as alteration of cell morphology up to 100 uM by microscopic analysis; type: cell-based, Canis lupus familiaris; summary of the method: as §1
[20] = tested on: Respiratory syncytial virus; test: Antiviral activity against Respiratory syncytial virus long infected in human HeLa cells assessed as reduction of virus-induced cytopathogenicity at 250 uM; type: functional, organism-based; summary of the method: as §3
[21] = tested on: Human immunodeficiency virus 1; test: Antiviral activity against Human immunodeficiency virus 1 3B infected in human CEM cells assessed as reduction of virus-induced giant cell formation at 250 uM after 4 to 5 days; type: functional, organism-based; settings: CCRF-CEM; summary of the method: as §4
[22] = tested on: Human alphaherpesvirus 1; test: Antiviral activity against Herpes simplex virus 1 KOS infected in human HEL cells assessed as reduction of virus-induced cytopathogenicity at 250 uM; type: functional, organism-based; summary of the method: as §3
[23] = tested on: Vero; test: Cytotoxicity against african green monkey Vero cells assessed as alteration of cell morphology up to 100 uM by microscopic analysis; type: cell-based; settings: chlorocebus sabaeus; summary of the method: as §1

CCOP(=O)(OCC)[C@@H]1C[C@H](C(=O)Nc2cccc([N+](=O)[O-])c2)ON1C (mixture of isomers)
inactive: inhibition [3] | inhibition [4] | inhibition [5] | inhibition [6] | inhibition [7] | inhibition [8] | inhibition [9] | inhibition [10] | inhibition [11] | inhibition [12] | inhibition [13] | inhibition [15] | inhibition [16] | inhibition [17] | inhibition [18] | inhibition [20] | inhibition [21] | inhibition [22]
Non-toxic: Activity [1] | Activity [2] | Activity [14] | Activity [19] | Activity [23]

CCOP(=O)(OCC)[C@H]1C[C@H](C(=O)Nc2cc(OC)c(OC)cc2C#N)ON1C (mixture of isomers)
Non-toxic: Activity [1] | Activity [2] | Activity [14] | Activity [19] | Activity [23]
inactive: inhibition [3] | inhibition [4] | inhibition [5] | inhibition [6] | inhibition [7] | inhibition [8] | inhibition [9] | inhibition [10] | inhibition [11] | inhibition [12] | inhibition [13] | inhibition [15] | inhibition [16] | inhibition [17] | inhibition [18] | inhibition [20] | inhibition [21] | inhibition [22]

CCOP(=O)(OCC)[C@H]1C[C@H](C(=O)Nc2ccccc2Br)ON1C (mixture of isomers)
inactive: inhibition [3] | inhibition [4] | inhibition [5] | inhibition [6] | inhibition [7] | inhibition [8] | inhibition [9] | inhibition [10] | inhibition [11] | inhibition [12] | inhibition [13] | inhibition [15] | inhibition [16] | inhibition [17] | inhibition [18] | inhibition [20] | inhibition [21] | inhibition [22]
Non-toxic: Activity [1] | Activity [2] | Activity [14] | Activity [19] | Activity [23]

CCOP(=O)(OCC)[C@@H]1C[C@H](C(=O)Nc2ccc(Br)cc2)ON1C (mixture of isomers)
Non-toxic: Activity [1] | Activity [2] | Activity [14] | Activity [19] | Activity [23]
inactive: inhibition [3] | inhibition [4] | inhibition [5] | inhibition [6] | inhibition [7] | inhibition [8] | inhibition [9] | inhibition [10] | inhibition [11] | inhibition [12] | inhibition [13] | inhibition [15] | inhibition [16] | inhibition [17] | inhibition [18] | inhibition [20] | inhibition [21] | inhibition [22]
